Active and inactive are the calls of the source.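 How the source made its calls: active means fitted curve reaches a 35% signal drop at a concentration no higher than twice the top valid dose, in duplicate at both wavelengths; inactive means the rest, including activity in the opposite direction.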
Test: iron-limited Pseudomonas aeruginosa growth inhibition – whole organism, absorbance 405 nm, EDDHA, dry powder, set 8, dose response (AID 624102)
Conditions: P. aeruginosa with EDDHA, growth/pyoverdine A405, 24-30 h; series mostly up to 120 µM
Procedure, shortened: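 Material – P. aeruginosa ATCC 15692 cells · Amount – final OD600 0.0000005 bacteria · Buffer or medium – succinate M9 medium, pH 7.0, with 2 µM EDDHA iron chelator · Incubation – 24-30 h exposure, 37 °C · Signal – absorbance at 405 nm reflecting pyoverdine production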

outcome, inactive:
CCCCC(C#N)c1ccc(Cl)cc1 (centres undefined)
N#CC1c2ccc(Cl)cc2CCc2cccnc21 (centres undefined)
COCCC(C#N)c1ccc(Cl)cc1 (centres undefined)
CCCCC(C#N)c1ccc(Cl)cn1 (centres undefined)
Clc1ccc(C(c2cccc(Cl)n2)c2nn[nH]n2)cc1 (centres undefined)
COCCOCCC(C#N)c1ccc(F)cc1 (centres undefined)
COCCNC(C#N)c1ccc(Cl)cc1 (centres undefined)
N#CC(c1ccc(Cl)cc1)N1CCCC1 (centres undefined)
N#CC(c1ccc(C(F)(F)F)c(Cl)n1)c1ccccc1OC(F)(F)F (centres undefined)
CCCCC(c1ccc(Cl)cc1)c1nn[nH]n1 (centres undefined)
CCCCC(C#N)c1ccc(F)cn1 (centres undefined)
N#CC(c1ccc(F)cc1)c1cccc(Cl)n1 (centres undefined)
COCCC(C#N)c1ccc(F)cc1 (centres undefined)
COCCOCCC(C#N)c1ccc(Cl)cc1 (centres undefined)
CCCCC(C#N)c1ccc(F)cc1 (centres undefined)
CN(C)CCCC(C#N)c1ccc(F)cc1 (centres undefined)
N#Cc1cccc(C(C#N)c2ccc(F)cc2)n1 (centres undefined)
CCCCC(C#N)c1ccccn1 (centres undefined)
N#CC(c1ccc(Cl)cc1)c1ccccn1 (centres undefined)

— PubChem BioAssay AID624102 (Broad Institute, 2012)
